Source: ChEMBL document CHEMBL4219175, “Synthesis and biological evaluation of aminothiazoles against Histoplasma capsulatum and Cryptococcus neoformans” (Bioorg Med Chem, 2018)
≈ marks a conversion by molar mass, not a printed value.

Key:
Histoplasma capsulatum [1] = assay: Antifungal activity against Histoplasma capsulatum G217B ATCC 26032 at pH 7 measured over 5 days; assay type: functional, organism-based; conditions: G217B ATCC 26032, 120 h
Outline: (§1)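 Yeasts pre-grown in HMM (37 °C, 5% CO2) to exponential phase, counted by hemacytometer, diluted into RPMI buffered with 25 mM HEPES (pH 7.0) or 25 mM MOPS (pH 5.0) at 5 x 10^5 per well; two-fold dilutions 40 to 0.078 µM, 37 °C, agitated twice daily. A595 read over 5 days, normalized to DMSO controls; 4-day data fitted by 4-parameter regression for IC50; MIC = ≤10% growth.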

Cryptococcus neoformans [2] = assay: Antifungal activity against wild type fluconazole-sensitive Cryptococcus neoformans serotype A H99 at pH 7 measured over 4 days; assay type: functional, organism-based; conditions: var grubii H99 , 96 h
Outline: (§2)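 YPD-grown exponential-phase yeasts, hemacytometer-counted, diluted into RPMI buffered to pH 7.0 with 25 mM HEPES (or pH 5.0 with […] for pH comparison) at 2 x 10^3 per well; two-fold series 40 to 0.078 µM, 37 °C, agitated twice daily. A595 followed over 4 days versus DMSO controls; day-3 turbidity fitted by 4-parameter regression for IC50; MIC = growth ≤10% of untreated.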

P388D1 = assay: Cytotoxicity against mouse P388D1 cells assessed as reduction in cell viability after 72 hrs by resazurin-based fluorescence assay; conditions: P388D1, 72 h
Outline: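 P388D1 cells in Ham's F-12 + 10% FBS + 2 mM L-glutamine seeded at 5 x 10^3 per well, adhered overnight, exposed to compounds 80 to 0.3 µM for 72 h. Viability read as resorufin fluorescence (530/590 nm) after 0.1 mM resazurin, pre-saturation time points, versus untreated cells; three biological replicates; IC50 by non-linear regression.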

[3] = Therapeutic index, ratio of IC50 for mouse P388D1 cells to IC50 for Histoplasma capsulatum G217B ATCC 26032; assay type: toxicity; conditions: read-out: Ratio IC50
Outline: (§3)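 Ratio of P388D1 IC50 (72 h resazurin viability, 80 to 0.3 µM) to yeast IC50 from RPMI/HEPES pH 7.0 broth dilution with A595 turbidity and 4-parameter regression.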

[4] = Therapeutic index, ratio of IC50 for mouse P388D1 cells to IC50 for wild type Cryptococcus neoformans serotype A H99; assay type: toxicity; conditions: read-out: Ratio IC50; outline: as §3
Cryptococcus neoformans [5] = assay: Antifungal activity against wild-type fluconazole-sensitive Cryptococcus neoformans serotype D B3501 measured over 4 days; assay type: functional, organism-based; conditions: B3501, 96 h; outline: as §2
Cryptococcus neoformans [6] = assay: Antifungal activity against fluconazole-resistant Cryptococcus neoformans serotype A TES9 harboring erg11 mutant measured over 4 days; assay type: functional, organism-based; conditions: TES9, 96 h; outline: as §2
Cryptococcus neoformans [7] = assay: Antifungal activity against fluconazole-resistant Cryptococcus neoformans serotype A MRL862 harboring erg11 mutant measured over 4 days; assay type: functional, organism-based; conditions: MRL862, 96 h; outline: as §2
Histoplasma capsulatum [8] = assay: Antifungal activity against RFP expressing Histoplasma capsulatum infected in LacZ-expressing mouse P388D1 cells incubated for 6 days measured daily by fluorescence assay; assay type: functional, organism-based
Outline: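 LacZ-expressing P388D1 macrophages (3x10^4 per well, adhered 3 h) infected with RFP Histoplasma yeasts at MOI 1:2 for 3 h, medium replaced with F-12 + 10% serum, overnight at 37 °C, then compound gradient added for 6 days. RFP fluorescence (530/590 nm) read daily; day-4 values relative to untreated infected cells fitted by non-linear regression; triplicate.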

[9] = Aqueous solubility of the compound at pH 5; assay type: physicochemical; conditions: aqueous medium
[10] = Aqueous solubility of the compound at pH 7; assay type: physicochemical; conditions: aqueous medium
[11] = Ratio of aqueous solubility at pH 5 to aqueous solubility at pH 7; assay type: physicochemical; conditions: buffer
Histoplasma capsulatum [12] = assay: Antifungal activity against Histoplasma capsulatum G217B ATCC 26032 at pH 5 measured over 5 days; assay type: functional, organism-based; conditions: G217B ATCC 26032, 120 h; outline: as §1
Cryptococcus neoformans [13] = assay: Antifungal activity against wild type fluconazole-sensitive Cryptococcus neoformans serotype A H99 at pH 5 measured over 4 days; assay type: functional, organism-based; conditions: var grubii H99 , 96 h; outline: as §2

| Compound | IC50 (Histoplasma capsulatum [1]) [nM] | MIC90 (Histoplasma capsulatum [1]) [µM] | IC50 (Cryptococcus neoformans [2]) [nM] | MIC90 (Cryptococcus neoformans [2]) [µM] | IC50 (P388D1) [nM] | selectivity ratio [3] | further results |
| --- | --- | --- | --- | --- | --- | --- | --- |
| O=C(CCC1CCCCC1)Nc1ncc(Cc2csc3ccccc23)s1 | 270 | 0.63 (≈ 0.242 µg/mL) | > 20000 | > 40 | 16900 | 63 | – |
| O=C(CCC1CCCCC1)Nc1ncc(Cc2cccc3c2CCCC3)s1 | 900 | 2.5 (≈ 0.956 µg/mL) | > 20000 | > 40 | 24300 | 27 | – |
| O=C(CCC1CCCCC1)Nc1ncc(Cc2cccc3ccccc23)s1 | 600 | 1.25 (≈ 0.473 µg/mL) | > 20000 | > 40 | 27600 | 46 | – |
| O=C(CCC1CCCCC1)Nc1ncc(Cc2cccc3nsnc23)s1 | > 20000 | > 40 | > 20000 | > 40 | – | – | – |
| O=C(CCC1CCCCC1)Nc1ncc(Cc2cccc3c2CCC3)s1 | 380 | 0.63 (≈ 0.232 µg/mL) | > 20000 | > 40 | > 40000 | > 105 | – |
| O=C(Nc1ncc(Cc2cccc3sccc23)s1)C1CCCCC1 | 200 | 0.31 (≈ 0.111 µg/mL) | 210 to 370 | 0.63 to 1.25 (≈ 0.225 to 0.446 µg/mL) | > 40000 | > 200 | selectivity ratio [4]: > 108; IC50 (Cryptococcus neoformans [5]): 160 nM; MIC90 (Cryptococcus neoformans [5]): 0.63 µM (≈ 0.225 µg/mL); IC50 (Cryptococcus neoformans [6]): 190 nM; MIC90 (Cryptococcus neoformans [6]): 0.31 µM (≈ 0.111 µg/mL); IC50 (Cryptococcus neoformans [7]): 130 nM; MIC90 (Cryptococcus neoformans [7]): 0.31 µM (≈ 0.111 µg/mL); MIC (Histoplasma capsulatum [8]; 144 h): 2.5 µM (≈ 0.891 µg/mL); IC50 (Histoplasma capsulatum [8]; P388D1, 144 h): 1210 nM |
| O=C(CCC1CCCCC1)Nc1ncc(Cc2ccccc2)s1 | 800 | 1.25 (≈ 0.411 µg/mL) | > 20000 | > 40 | > 40000 | > 50 | – |
| O=C(CCC1CCCCC1)Nc1ncc(Cc2cccc3sccc23)s1 | 200 | 0.31 (≈ 0.119 µg/mL) | > 20000 | > 40 | > 40000 | > 200 | – |
| O=C(CCC1CCCCC1)Nc1ncc(Cc2ccnc3ccccc23)s1 | > 20000 | > 40 | > 20000 | – | – | – | solubility [9]: 5 µg/mL (≈ 13.2 µM); solubility [10]: 3 µg/mL (≈ 7.9 µM); Ratio [11]: 1.7; IC50 (Histoplasma capsulatum [12]): 15700 nM; MIC90 (Histoplasma capsulatum [12]): 40 µM (≈ 15.2 µg/mL); IC50 (Cryptococcus neoformans [13]): > 20000 nM; MIC90 (Cryptococcus neoformans [13]): > 40 µM |
| O=C(Nc1ncc(Cc2ccncc2)s1)C1CCCCC1 | > 20000 | – | > 20000 | – | – | – | solubility [9]: 1190 µg/mL (≈ 3950 µM); solubility [10]: 350 µg/mL (≈ 1160 µM); Ratio [11]: 3.4; IC50 (Histoplasma capsulatum [12]): > 20000 nM; MIC90 (Histoplasma capsulatum [12]): > 40 µM; IC50 (Cryptococcus neoformans [13]): > 20000 nM; MIC90 (Cryptococcus neoformans [13]): > 40 µM |
| OC(Cn1cncn1)(Cn1cncn1)c1ccc(F)cc1F [FLUCONAZOLE] | – | – | 950 | 4.08 (≈ 1.25 µg/mL) | – | – | IC50 (Cryptococcus neoformans [5]): 130 nM; MIC90 (Cryptococcus neoformans [5]): 2.04 µM (≈ 0.625 µg/mL); IC50 (Cryptococcus neoformans [6]): 27400 nM; MIC90 (Cryptococcus neoformans [6]): 65.4 µM (≈ 20 µg/mL); IC50 (Cryptococcus neoformans [7]): 14600 nM; MIC90 (Cryptococcus neoformans [7]): 32.7 µM (≈ 10 µg/mL) |
| O=C(Nc1ncc(Cc2cccc3c2CCC3)s1)C1CCCCC1 | 250 | 0.63 (≈ 0.215 µg/mL) | 410 | 1.25 (≈ 0.426 µg/mL) | > 40000 | > 160 | selectivity ratio [4]: > 98; IC50 (Cryptococcus neoformans [5]): 420 nM; MIC90 (Cryptococcus neoformans [5]): 1.25 µM (≈ 0.426 µg/mL); IC50 (Cryptococcus neoformans [6]): 450 nM; MIC90 (Cryptococcus neoformans [6]): 1.25 µM (≈ 0.426 µg/mL); IC50 (Cryptococcus neoformans [7]): 370 nM; MIC90 (Cryptococcus neoformans [7]): 1.25 µM (≈ 0.426 µg/mL) |
| O=C(Nc1ncc(Cc2cccc3ccoc23)s1)C1CCCCC1 | 420 | 1.25 (≈ 0.426 µg/mL) | 620 | 2.5 (≈ 0.851 µg/mL) | > 40000 | > 95 | selectivity ratio [4]: > 65; IC50 (Cryptococcus neoformans [5]): 320 nM; MIC90 (Cryptococcus neoformans [5]): 0.63 µM (≈ 0.214 µg/mL); IC50 (Cryptococcus neoformans [6]): 410 nM; MIC90 (Cryptococcus neoformans [6]): 0.63 µM (≈ 0.214 µg/mL); IC50 (Cryptococcus neoformans [7]): 150 nM; MIC90 (Cryptococcus neoformans [7]): 0.63 µM (≈ 0.214 µg/mL) |
| O=C(CCC1CCCCC1)Nc1ncc(C(=O)c2cccc3ccccc23)s1 | 640 | 1.25 (≈ 0.491 µg/mL) | > 20000 | > 40 | > 40000 | > 63 | – |
| O=C(CCC1CCCCC1)Nc1ncc(Cc2cccc3ccoc23)s1 | 400 | 0.63 (≈ 0.232 µg/mL) | > 20000 | > 40 | 17800 | 44 | – |
